SMILES strings stand for the structures. Hit rate of the full screen: of about 360,000 compounds, about 1,700 (0.47%) were called active.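 How the source made its calls: active means inhibition above its plate's cutoff, the mean of tested wells on that plate plus 3 SD (cut at about 29% in these data); inactive means the rest.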 The entries come from a sample that favours actives as a whole.

A word on the inhibition: it is the change of the read-out against control, counted positive when it falls.

Melanocortin receptor 4 (Homo sapiens), sequence (P32245 whole entry, looked up): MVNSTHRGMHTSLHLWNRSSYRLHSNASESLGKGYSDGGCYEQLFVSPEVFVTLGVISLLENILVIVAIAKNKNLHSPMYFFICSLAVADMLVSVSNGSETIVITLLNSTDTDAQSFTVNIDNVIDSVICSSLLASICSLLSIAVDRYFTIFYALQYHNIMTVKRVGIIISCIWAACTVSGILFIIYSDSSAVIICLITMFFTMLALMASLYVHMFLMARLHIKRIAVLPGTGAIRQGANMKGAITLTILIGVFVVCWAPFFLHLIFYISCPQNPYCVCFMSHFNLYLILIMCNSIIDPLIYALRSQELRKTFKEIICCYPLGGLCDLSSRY

The test deals with Melanocortin receptor 4 (Homo sapiens) (UniProt P32245). Briefly: MC4R antagonists of cAMP signaling, primary screen, cell-based, TR-FRET, antagonist arm of biased-ligand search (AID 540295).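 Further: 0% = Melanotan II alone and 100% = Melanotan II plus saturating MCL0020.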 To be noted: MC4R-expressing cells, MTII-stimulated cAMP, LANCE TR-FRET; at 6.5 µM; hits give high values. Put shortly:
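system = U2OS cells with stable human MC4R expression | also added = Melanotan II challenge after compound preincubation | dosing = one concentration, 6.5 µM nominal | incubation = compound 30 min, challenge 1 h, detection 1 h | measured by = TR-FRET with Eu-cAMP and labeled anti-cAMP, 671 nm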
A general note: TR-FRET usually uses a lanthanide donor and a delayed reading to cut background.
Turning to `COc1ccc(CSc2nc(N3CCOCC3)c3c(c2C#N)CC(C)(C)OC3)cc1`, the inhibition was 19% (inactive).

Turning to `COc1ccc(/C=N/n2c(C)cc(C)cc2=O)cc1`, the inhibition is 5.08% (inactive).

Consider `Cc1ccc(Sc2ccc(NC(=O)c3ccc(F)cc3)cc2C#N)cc1`, for which the inhibition is 33.5% (active).

Consider `OC(CN1C2=NCCCN2c2ccccc21)c1ccc(Br)cc1` (stereo unspecified), for which the inhibition is -7.35% (inactive).

Consider `Cc1ccc(NC(=O)C(C)OC(=O)C2CC3CCCC(C2)C3=O)cc1S(=O)(=O)N1CCOCC1` (stereo unspecified), for which the inhibition was -1.35% (inactive).

Regarding `COc1ccc(NS(=O)(=O)c2ccc(N3CCOCC3)c(NC(=O)/C=C/C(=O)O)c2)cc1`, the inhibition is 0.91% (inactive).

As to `CCc1c(C)[nH]c(=S)c(C#N)c1C`, the inhibition is 14.3% (inactive).

Turning to `COc1ccc(/C=C(\C#N)C(=O)NCCCn2ccnc2)cc1`, the inhibition is 6.52% (inactive).

As for `O=c1c2cc(Br)ccc2nc(-c2cccc(Cl)c2)n1O`, the inhibition was 2.37% (inactive).

As to `O=C(NNS(=O)(=O)c1c(F)cc(F)c(Cl)c1F)C12CC3CC(CC(C3)C1)C2`, the inhibition was -0.65% (inactive).

Take `CC(Sc1ccc(S(=O)(=O)N2CCN(C)CC2)cn1)C(=O)NC1CCCC(C)C1C` (stereo unspecified): the inhibition is -2.08% (inactive).

Consider `CC(C(=O)O)n1cnc2sc3c(c2c1=O)CCCC3` (stereo unspecified), for which the inhibition was -7.65% (inactive).

`Cc1ccc([N+](=O)[O-])cc1S(=O)(=O)N1CCCN(C)CC1`: the inhibition is -8.59% (inactive).

As to `CN(C)C(=O)c1cccc(-c2cnc3c(NC=O)cc(-c4ccc(F)cc4)cn23)c1`, the inhibition was -2.24% (inactive).

Turning to `O=C(CSc1nc(Nc2ccccc2)nc(N2CCOCC2)n1)Nc1cc(Cl)ccc1O`, the inhibition is -4.1% (inactive).

As to `O=C(COC(=O)[C@H](Cc1ccccc1)NC(=O)c1cccs1)Nc1cc(F)ccc1F`, the inhibition is 31.4% (active).

As for `O=C(CSc1c2c(nc3ccc(Cl)cc13)CCCC2)NCc1ccco1`, the inhibition was 11.1% (inactive).

For the molecule `COC(=O)[C@H](C)[C@H]1C[C@]1(C)[C@H](NC(=O)OCc1ccccc1)c1ccccc1`, the inhibition was 5.83% (inactive).

Consider `COc1ccccc1N(CC(=O)Nc1c(C)n(C)n(-c2ccccc2)c1=O)S(=O)(=O)c1ccccc1`, for which the inhibition was -1.81% (inactive).

Regarding `O=S(=O)(Cc1noc(-c2ccc(OC(F)(F)F)cc2)n1)c1ccc(F)cc1`, the inhibition is 4.42% (inactive).

Regarding `O=C(Nc1ccccc1)c1nnsc1S(=O)(=O)c1ccc(Cl)cc1`, the inhibition was 22.3% (inactive).

As to `CC(OC(=O)C1CC(=O)N(Cc2ccccc2)C1)C(=O)Nc1ccccc1[N+](=O)[O-]` (stereo unspecified), the inhibition was -5.04% (inactive).

Regarding `COc1ccc(S(=O)(=O)N(C)CC(=O)NCCCN2CCOCC2)cc1Cl`, the inhibition was 8.85% (inactive).

On to `Cc1ccc(OCC(=O)Nc2ccc(NC(=O)c3cccs3)cc2)c(C)c1`, for which the inhibition was 29.7% (active).

In the case of `O=S(=O)(NCC1CCCO1)c1cnc(Cl)c(Cl)c1` (stereo unspecified), the inhibition was 24.7% (inactive).

Consider `Cc1ccc(NS(=O)(=O)c2ccc(C)c(NC(=O)COc3ccc4ccccc4c3)c2)c(C)c1`, for which the inhibition was 31.4% (active).

Regarding `COC(=O)c1ccc(CSc2ccc(S(=O)(=O)N3CCCCC3)cn2)cc1`, the inhibition was 0.99% (inactive).

As to `Cn1ccs/c1=N\S(=O)(=O)c1ccc(C(C)(C)C)cc1`, the inhibition is 8.67% (inactive).

For the molecule `O=C(NCC1CCN(Cc2ccccc2Cl)CC1)Nc1cccc(Cl)c1`, the inhibition was 29.6% (active).

Consider `Cc1ccc(SC(C)C(=O)NCc2ccc(F)cc2)cc1` (stereo unspecified), for which the inhibition was -3.51% (inactive).

With `S=C(NC1CCCCC1)NN1CCOCC1`, the inhibition is 7.17% (inactive).

Regarding `C=CCn1c(SCC(=O)c2c(N)n(C)c(=O)n(C)c2=O)nc2sc(CC)cc2c1=O`, the inhibition is 8.69% (inactive).

As to `COc1ccc2c(c1)c1nc3n(c(=O)c1n2CC(=O)Nc1ccccc1)CCS3`, the inhibition was -10.3% (inactive).

Take `CSc1ccc(C#N)cc1NC(=O)c1ccc(Cl)cc1`: the inhibition was 2.18% (inactive).

For the molecule `COc1ccnc(Oc2ccccc2)n1`, the inhibition was 0.1% (inactive).

In the case of `O=C(CN1CCc2ccccc21)NC(c1ccccc1)c1ccccc1`, the inhibition is 1.1% (inactive).

With `S=c1[nH]nc(-c2ccco2)n1/N=C/c1ccc(Br)s1`, the inhibition was -2.7% (inactive).

As for `COc1ccc(/C=N/OCC(=O)N(Cc2ccccc2)c2ccccc2C(=O)O)cc1`, the inhibition was 32.2% (active).

For the molecule `COc1cccc(OCC(=O)NCCS(=O)(=O)N2CCN(c3ccccc3)CC2)c1`, the inhibition is 1.47% (inactive).

As for `O=C(OCC(=O)N1CCCCCC1)c1cnc(Cl)c(Cl)c1`, the inhibition is 30.5% (active).

For the molecule `COc1cc(S(=O)(=O)Nc2ncn[nH]2)ccc1Cl`, the inhibition is 3.99% (inactive).

Regarding `O=C(CCNC(=O)c1ccc([N+](=O)[O-])cc1)Nc1ccccc1N1CCOCC1`, the inhibition was 17.3% (inactive).

`COc1ccc(Cc2cc(-c3ccc(F)cc3)n[nH]c2=O)cc1`: the inhibition was 9.23% (inactive).

`Cc1ccc(-c2nnc(CN3CCN(C)CC3)o2)cc1`: the inhibition was 30.6% (active).

On to `CCOC(=O)CSc1nc(C)c(Oc2ccc(Cl)cc2Cl)c(=O)[nH]1`, for which the inhibition was 5.59% (inactive).

With `C=Cn1c(C(=O)O)ccc1-c1ccc(OC)cc1`, the inhibition is 28.8% (active).

As for `CCC(=O)Nc1ccc(S(=O)(=O)NCC2CCCO2)cc1` (stereo unspecified), the inhibition was 6.76% (inactive).

Regarding `O=C(Cc1ccccc1)Nc1c(C(=O)N2CCCCCC2)cnn1-c1ccccc1`, the inhibition was 1.13% (inactive).

`COC(=O)COc1ccc(C2NC(=O)NC(C)=C2C(=O)NCc2ccccc2)cc1OC` (stereo unspecified): the inhibition was 21.9% (inactive).

Regarding `COC(=O)/C(=C1\Oc2ccc(C(C)(C)C)cc2S1)C(F)(F)F`, the inhibition was 13.2% (inactive).

As to `CCOC(=O)c1cc(C)nc(S(C)(=O)=O)c1C#N`, the inhibition is 38.7% (active).

For `O=C1NC[C@@H](c2ccccc2)OC(=O)[C@H](Cc2ccc(F)cc2)CC/C=C/C[C@H]1CC(=O)N(CCO)Cc1ccccc1`, the inhibition was 7.53% (inactive).

For the molecule `Cc1ccc(C)c(S(=O)(=O)N2CCCOC2CNC(=O)C(=O)NC2CCCCC2)c1` (stereo unspecified), the inhibition was 4.1% (inactive).

For the molecule `Cn1c(SCc2ccc(F)cc2)nnc1-c1ccncc1`, the inhibition was 0.33% (inactive).

With `CCOC(=O)C(CC)Sc1ncnc2c1nnn2-c1ccc(F)cc1` (stereo unspecified), the inhibition is 9.91% (inactive).

Regarding `COC(=O)C[C@H]1C[C@@H]2c3cc(N(C)C)ccc3O[C@@H]2[C@H](CO)O1`, the inhibition was 13% (inactive).

On to `O=C(N/C(=C\c1ccc(O)cc1)C(=O)N1CCCCC1)c1ccccc1`, for which the inhibition is 2.84% (inactive).

`O=C1CCC(=O)N(c2ccccc2)N1`: the inhibition was 22.5% (inactive).

As for `COc1ccc(N)cc1NC(=O)CN1CCOCC1`, the inhibition was -2.41% (inactive).

On to `COc1ccc(OC)c(S(=O)(=O)n2c([N+](=O)[O-])cnc2C)c1`, for which the inhibition was 0.16% (inactive).

`CCO[C@H]1OC(C(=O)Nc2ccccc2)=C[C@@H](C2CC2)[C@@H]1CCCO`: the inhibition is 8.5% (inactive).

`COCC(=O)Nc1c(C(=O)N2CCCC2)oc2ccccc12`: the inhibition was 2.6% (inactive).

Consider `CNC(=O)C[C@H]1C(=O)N(c2ccc(OC)cc2)C[C@@H]1Cc1ccccc1`, for which the inhibition is -3.72% (inactive).

In the case of `CC1(C)Cc2ccccc2-c2[nH]c(=S)[nH]c(=O)c21`, the inhibition was 31.3% (active).

On to `O=C(CCCOc1ccccc1)NCc1ccco1`, for which the inhibition is 2.67% (inactive).

Consider `O=C1NC(c2ccccc2)CCC1(Cl)Cl` (stereo unspecified), for which the inhibition is 3.93% (inactive).

With `Cc1cc(C)c(NC(=O)CN2C(=O)NC(Cc3ccccc3)C2=O)c(C)c1` (stereo unspecified), the inhibition is -8.57% (inactive).

For the molecule `Cc1ccc(S(=O)(=O)N(C)CC(=O)OCC(=O)Nc2ccccc2)cc1`, the inhibition was 34.1% (active).

For `CC1(C)CC(N2CCN(C(c3ccccc3)c3ccccc3)CC2)=CC(=[N+]2CCCCC2)C1`, the inhibition was 5.45% (inactive).

Turning to `CC1C(C)N(C(=O)CCl)c2ccccc2N1C(=O)CCl` (stereo unspecified), the inhibition was -4% (inactive).

With `O=C(Oc1ccc(-c2nnco2)cc1)c1ccc(F)c(S(=O)(=O)N2CCOCC2)c1`, the inhibition is 16.3% (inactive).

For the molecule `COc1ccc(-c2n[nH]c(C)c2-c2ccccc2OC)c(O)c1`, the inhibition was 29.1% (active).

For `C=CCn1c(=S)[nH]c2scc(-c3ccco3)c2c1=O`, the inhibition was 29.6% (active).

Turning to `CC(=O)Nc1ccc(C=Cc2ccc([N+](=O)[O-])cc2)cc1`, the inhibition is 1.16% (inactive).

In the case of `c1ccc(-n2cccc2)c(N2CCCCC2)c1`, the inhibition was 4.15% (inactive).

Consider `O=C(COC(=O)Cn1cnc2ccccc2c1=O)NCC12CC3CC(CC(C3)C1)C2`, for which the inhibition was 29.2% (active).

Regarding `Cn1nc(C(F)(F)F)cc1C(=O)O`, the inhibition was -0.27% (inactive).

Consider `CC(OC(=O)CCCc1c[nH]c2ccccc12)C(=O)Nc1ccc(S(N)(=O)=O)cc1` (stereo unspecified), for which the inhibition was -3.17% (inactive).

Consider `COc1ccccc1C(=O)NC(CCSC)C(=O)NNC(=O)c1csc(N2CCOCC2)n1` (stereo unspecified), for which the inhibition is 14.9% (inactive).

Regarding `COc1ccc2sc(-c3ccc(S(C)(=O)=O)cc3)c(-c3ccc(C(N)=O)cc3)c2c1`, the inhibition is 35.3% (active).

Turning to `CC12CCC(=O)C=C1CCC1C2C(O)CC2(C)C1CCC2(O)C(O)CO` (stereo unspecified), the inhibition was 1.23% (inactive).

As for `COc1ccc(CCNC(=O)CCCCCNC(=O)N2CCn3c2nc2ccccc23)cc1OC`, the inhibition was 2.13% (inactive).

`NC(=O)COc1ccc(C23CC4CC(CC(C4)C2)C3)cc1`: the inhibition was -2.25% (inactive).

For the molecule `Cc1ccccc1-n1nnnc1SCCCC(=O)c1ccc(F)cc1`, the inhibition was 0.07% (inactive).

Take `COc1ccc(-c2nc3n(c(=O)c2C#N)CCS3)c(OC)c1`: the inhibition is 30.9% (active).

On to `Cc1ccc(OCC(=O)Nc2ccc(N3CCN(C(=O)c4ccco4)CC3)cc2)c(C)c1`, for which the inhibition is 12.1% (inactive).

As for `Cn1c(SCc2c(F)cccc2Cl)nnc1-c1cnccn1`, the inhibition was -3.89% (inactive).

On to `O=C(O[C@@H]1[C@H](Cc2ccccc2)NS(=O)(=O)[C@H]2C[C@@H]3C=C[C@]12O3)c1ccccc1Br`, for which the inhibition was 12% (inactive).

Turning to `O=C(O)C(=Cc1ccc([N+](=O)[O-])cc1)CCc1ccccc1`, the inhibition is -2.43% (inactive).

Turning to `COc1ccc(-c2ccc(CCC(=O)O)n2NC(=O)c2ccc(C(C)(C)C)cc2)cc1`, the inhibition is 11.2% (inactive).

As to `C=C(C)Cn1c(N2CCCC2)nc2c1c(=O)[nH]c(=O)n2C`, the inhibition is -7.2% (inactive).

The values are drawn from PubChem BioAssay AID540295 (The Scripps Research Institute Molecular Screening Center, 2011).
